# In the library only some 4.3% were active in any assay of this set; here they are far more common.
# WT yeast gro inh: growth inhibition of WT strain, primary screen, mitochondrial fusion inhibitor project, WT and mutant strains, chemical genetic; mitochondrial fusion phenotypic screen; inhibition, % at 10 µM; 190,000 tested, 2.1% active; in the data active = inhibition above about 58%; tested in S. cerevisiae
# RAM network inh: inhibitors of the yeast RAM network, primary screen, dse1pr::URA3 reporter, 5-FOA selection | S. cerevisiae dse1pr::URA3 reporter, 5-FOA growth OD615, 2 d; analog-sensitive cbk1-as2 kinase mutant strain | inhibition, % at 50 µM | 190,000 tested, 1.8% active | AID 868, 2007;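 active = inhibition above a set limit, 3 SD over mean compound inhibition, cut at about 8.4% in these data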;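 note: 0% = DMSO-only wells with no growth and 100% = 10 µM 1-NA-PP1 full growth; inhibition rescues growth on 5-FOA so higher OD means more RAM inhibition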
# Yeast lifespan up: compounds extending yeast replicative lifespan, primary screen, S. cerevisiae, OD615; AID 775, 2007; 130,000 tested, 0.68% active; S. cerevisiae growth with nicotinamide; deaD strain in restrictive glucose medium; inhibition of the nicotinamide effect, % at 10 µM;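 active = inhibition above a set limit, placed 3 SD over the median of all compounds, cut at about 26% in these data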;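 note: 0% = nicotinamide-treated wells and 100% = cells grown without nicotinamide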
#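 assay system = DeaD-strain S. cerevisiae | measured by = absorbance at 615 nm | probe or stimulus = nicotinamide 1.5 mM | buffer or medium = CSMM-D glucose medium, restrictive | times = 48 h at 30 °C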
# Yeast growth inh: growth inhibitors of yeast BB579 in restrictive medium, primary screen, yeast lifespan-shortening project, S. cerevisiae | OD615, 48 h | 140,000 tested, 0.51% active | inhibition, % at 10 µM;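 active = inhibition above a set limit, 3 SD over the mean compound inhibition, cut at about 44% in these data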
#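 Assay system: S. cerevisiae DeaD strain BB579 yeast. Medium: CSMM-D restrictive synthetic medium containing dextrose (glucose). Times: 4 h cell preincubation, 48 h compound exposure, 30 °C humidified. Signal: OD615 turbidity measurement. Benchmarks: positive control amphotericin B 10 µg/mL.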
# An asterisk follows results filed as active; . = not tested or not shown.
SMILES,WT yeast gro inh,RAM network inh,Yeast lifespan up,Yeast growth inh
CCN(CC)c1ccc(N=Cc2c(O)n(-c3ccc(Cl)cc3)c(=O)[nH]c2=O)cc1,16.6,11.2*,-18.0,-18.5
CNS(=O)(=O)c1ccc(N=Cc2c(O)n(-c3ccccc3)c(=O)[nH]c2=O)cc1,-23.4,9.4*,.,.
CC1CCC(C(C)C)C(OP(N)(=O)c2ccccc2)C1 (stereo not given),36.7,0.4,-6.7,-28.0
O=c1c(C=Nc2cccnc2Cl)c(O)n(CCCCl)c(=O)n1C1CCCCC1,3.2,8.3,-2.6,-39.2
COc1ccc(C(=O)C(C)(C)NO)cc1,-6.5,-0.6,9.4,51.6*
CC1=CC(=C2C(=O)NC(=S)NC2=O)C=C(C(F)(F)F)N1CCc1ccccc1,-4.2,10.8*,.,.
Cc1cc(C=C2C(=O)N(C)C(=S)N(C)C2=O)c(C)n1-c1cccnc1,-6.2,0.9,51.3*,12.7
CCC(C)N1Cc2ccccc2C1=N (stereo not given),-0.4,1.8,-1.6,-4.4
CC1=CC(=C2C(=O)NC(=S)NC2=O)C=C(C(F)(F)F)N1Cc1ccccc1,-10.7,4.8,.,.
CC1CCC(C(C)C)C(OC(=O)COC(=O)c2ccccc2N)C1 (stereo not given),60.0*,5.2,-3.4,-12.0
CC(C)c1ccc(N2C(=O)NC(=O)/C(=C/C=C/c3ccco3)C2=O)cc1,-7.2,2.4,11.3,-21.4
COc1ccccc1N1CCN(Cc2ccc(Cl)cc2Cl)CC1,37.6,0.0,-7.9,8.7
Cc1ccc(NP(=O)(Oc2ccccc2F)Oc2ccccc2F)cc1,5.7,7.6,17.4,-49.6
CCc1ccc(-n2c(O)c(/C=N/NC(=O)c3ccncc3)c(=O)[nH]c2=O)cc1,-12.2,11.2*,-0.4,-8.6
CCC(=O)Nc1cc(C(=O)N2CCC3(CC2)OCCO3)ccc1S(=O)(=O)c1ccc(C)cc1,12.4,1.2,-23.6,-40.3
CNS(=O)(=O)c1ccc(N=Cc2c(O)n(-c3cccc(C)c3)c(=O)[nH]c2=O)cc1,-3.0,1.2,.,.
O/N=C1/C(=C\c2ccccc2)N2CCC1CC2,-0.8,0.5,-5.1,-17.4
Cc1ccc(OP(=O)(NC(C)c2ccccc2)Oc2ccc(C)cc2)cc1 (stereo not given),0.0,4.7,.,.
CC(C)CCNC(=O)c1c(N)n(CC2CCCO2)c2nc3ccccc3nc12 (stereo not given),.,1.3,-10.0,-33.7
CCCCn1c(=O)c(C=Nc2ccc(Cl)cc2)c(O)n(Cc2ccco2)c1=O,26.1,8.5*,1.1,-57.6
O=C(Nc1ccc(C(F)(F)F)cc1)c1cccn(Cc2ccc3c(c2)OC(F)(F)O3)c1=O,44.1,10.2*,-5.5,-93.8
CCN(CC)C(=O)c1ccc(N2C(=O)C3CC=C(Cl)CC3C2=O)cc1 (stereo not given),9.5,-0.4,26.4*,-1.7
c1ccc(-c2[nH]c(-c3ccccc3)[n+](CC3CO3)c2-c2ccccc2)cc1 (stereo not given),58.9*,2.4,20.1,-42.7
CCn1ccnc1CN1CCCC(C(=O)c2cc(C)c(OC)c(C)c2)C1 (stereo not given),2.1,2.9,.,.
CCC(C)NC(=O)c1c(N)n(CC2CCCO2)c2nc3ccccc3nc12 (stereo not given),23.5,9.1*,-7.5,-28.7
SMILES,WT yeast gro inh,RAM network inh,Yeast lifespan up,Yeast growth inh
CC(C)CCNC(=O)c1cc(C(=O)c2cc(Br)ccc2O)cn(CCC(C)C)c1=O,-7.7,9.2*,.,.
CC1=CC(=O)NP(=O)(Oc2ccc3ccccc3c2)N1 (stereo not given),10.3,0.4,-13.0,-15.8
CN1CCN(Cc2nnc3n2-c2ccc(Cl)cc2C(c2ccccc2)=NC3)CC1,6.8,0.4,-1.4,-4.1
CCN(CCNc1ccc([N+](=O)[O-])c2cccnc12)S(=O)(=O)c1ccc(Cl)cc1,24.9,9.5*,-26.3,-53.0
Cc1cccc(NP(=O)(Oc2ccccc2F)Oc2ccccc2F)c1C,35.2,8.7*,12.9,3.8
Clc1ccc2c(c1)C(c1ccccc1Cl)=NCc1nnc(N3CCN(CCOc4ccccc4)CC3)n1-2,59.8*,0.5,17.7,-9.2
Clc1ccc2c(c1)C(c1ccccc1Cl)=NCc1nnc(N3CCN(CCSc4ccccc4)CC3)n1-2,76.1*,1.3,-6.8,-31.1
CCN(CC)c1ccc(N=Cc2c(O)n(-c3ccc(OC)cc3)c(=O)[nH]c2=O)cc1,13.0,3.9,-7.9,-78.7
O=C1NC(=S)N(c2ccccc2F)C(=O)/C1=C\c1cccs1,-24.6,1.6,6.4,73.1*
CCN1CCN(Cc2cc(C(C)(C)C)c(O)c(C(C)(C)C)c2)CC1,.,0.1,-2.9,-24.2
c1ccc(C2CC3CC4(CCCC4)N2O3)cc1 (stereo not given),5.2,1.0,2.5,-69.5
C=CCN1C(=O)NC(=O)C(CCc2ccncc2)(CCc2ccncc2)C1=O,-9.7,-0.2,.,.
COC1=CC(=O)OC(/C=C/c2ccccc2)C1 (stereo not given),8.4,-0.8,7.5,-41.0
Cc1cccc(C)c1NC(=O)c1cccn(Cc2ccc3c(c2)OC(F)(F)O3)c1=O,60.8*,1.4,-16.8,-36.6
O=c1[nH]c(=S)n(C2CC2)c(O)c1/C=N/Nc1ccccc1,58.5*,1.6,-2.2,5.2
CN1C(=O)C(=Cc2ccc(N3CCOCC3)o2)C(=O)N(C)C1=O,-0.9,0.2,-3.9,-12.6
N=C(N)c1c(O)n(C2CCCCC2)c(=O)n(C2CCCCC2)c1=O,96.5*,1.5,-0.1,-12.8
Cc1ccc(N2C(=O)NC(=O)/C(=C/C=C/c3ccco3)C2=O)cc1,3.4,5.1,27.1*,-25.8
CCCCCc1nc2c(c(=O)c3ccccc3n2C)c(=O)n1C1CCCCCC1,97.2*,2.3,34.4*,15.0
O=P(Oc1ccccc1)(Oc1ccccc1)C(Nc1ccccc1)c1ccccc1 (stereo not given),47.7,9.4*,4.4,-7.1
CCc1ccc(NP(=O)(Oc2ccccc2F)Oc2ccccc2F)cc1,62.3*,7.3,.,.
CCC(=O)N1N=C2C3CCN(CC3)C2C1c1ccccc1 (stereo not given),11.8,0.7,-4.8,-12.5
FC(F)(F)c1ccc2c(c1)NP(=S)(N1CCOCC1)c1nccn1-2 (stereo not given),4.9,0.7,-5.8,-42.6
C[C@]12CC(=CO)C(=O)C[C@@H]1CC[C@@H]1[C@@H]2CC[C@@]2(C)[C@H]1CC[C@]2(C)O,4.0,.,.,.
Clc1ccccc1CN1CCN(c2ccccc2Cl)CC1,70.3*,0.9,-11.9,-27.6
CN1C(=O)C(=Cc2ccc(N3CCCCCC3)o2)C(=O)N(C)C1=S,16.5,8.7*,-7.9,-50.4
CC(C)CN1CCN(Cc2cccc3c2OCO3)CC1CCO (stereo not given),-13.6,0.0,.,.
COCCCN=Cc1c(O)[nH]c(=S)[nH]c1=O,-6.9,0.6,.,.
O=C(c1cn(Cc2ccccc2)c2ccccc12)N1CCCCC1,-6.0,0.2,.,.
Cc1cc(C)cc(N2C(=O)NC(=O)/C(=C\C=C\c3ccco3)C2=O)c1,7.8,4.1,28.4*,-13.1

# Screening results from PubChem BioAssay.
